Measured values gathered from unrelated publications.
Protocols differ between the studies behind these lines.

Structure (SMILES)	cell line	assay	setting	endpoint	value
CC(=O)O[C@H]1C(=O)[C@@]2(C)[C@H]([C@H](OC(=O)c3ccccc3)[C@]3(O)C[C@H](OC(=O)[C@H](O)[C@@H](NC(=O)c4ccccc4)c4ccccc4)C(C)=C1C3(C)C)[C@]1(OC(C)=O)CO[C@@H]1C[C@@H]2O	CHP-212	cell growth or viability, SRB	0.1235 µM	viability	21.3%
[NH2][Pt]([NH2])([Cl])[Cl]	SW1573	cell growth or viability, SRB		GI50	2.7 µM
C[C@@H]1COCCN1c1cc(C2([S@](C)(=N)=O)CC2)nc(-c2cc[nH]c3nccc2-3)n1	CT26	cell growth or viability, ATP luminescence	48 h	IC50	8.64 µM
C(=N\Nc1cc(N/N=C/c2ccc3ccccc3n2)nc(-c2ccccc2)n1)/c1ccc2ccccc2n1	Bel-7402	cell growth or viability, MTT	48 h	IC50	10.2 µM
O=C(C[C@@H](C(F)F)n1ccc(F)n1)N1CCC(O)(Cn2cnc3c(cnn3-c3ccc(F)cc3)c2=O)CC1	CHP-212	cell growth or viability, SRB	27.43 nM	viability	72.4%
Oc1cccc(-c2nc(N3CCOCC3)c3oc4ncccc4c3n2)c1	MOLM-13	cell growth or viability, CCK-8	1 µM	inhibition	14.3%
COc1cccc2c1C(=O)c1c(O)c3c(c(O)c1C2=O)C[C@@](O)(C(=O)CO)C[C@@H]3O[C@H]1C[C@H](N)[C@H](O)[C@H](C)O1	CHP-212	cell growth or viability, SRB	41.15 nM	viability	50.8%
COCCC(=O)Nc1ccccc1/N=c1\cc(-c2ccc3nc(N)oc3c2)oc2ccccc12	MOLM-13	cell growth or viability, CCK-8	1 µM	inhibition	2.66%
COc1ncnc(C2CC2)c1-c1ncc2cnn(Cc3ccc(-c4nc(C(F)(F)F)cn4C(C)C)cc3)c2n1	CHP-212	cell growth or viability, SRB	12.5 µM	viability	85.3%
O=c1[nH]cc(F)c(=O)[nH]1	Bel-7402	cell growth or viability, MTT	48 h	IC50	15.8 µM
CC(C)(C)[C@H](N)C(=O)Nc1ccccc1/N=c1\cc(-c2ccc3c(c2)OCO3)oc2ccccc12	MOLM-13	cell growth or viability, CCK-8	1 µM	inhibition	4.05%
O=C(N[C@@H](CSCc1ccccc1)C(=O)NO)c1ccccc1	NCI-H1573	cell growth or viability, MTT	48 h	IC50	11.3 µM
O=C(Nc1ccccc1/N=c1\cc(-c2ccc3c(c2)OCO3)oc2ccccc12)N1CCNCC1	MOLM-13	cell growth or viability, CCK-8	1 µM	inhibition	1.47%
CC(C)C[C@H](NC(=O)[C@H](Cc1ccccc1)NC(=O)c1cnccn1)B(O)O	CHP-212	cell growth or viability, SRB	41.15 nM	viability	90.7%
CNCc1ccc(-c2cc(-c3nc(-c4ccc(S(=O)(=O)C(C)C)cc4)cnc3N)on2)cc1	CT26	cell growth or viability, ATP luminescence	48 h	IC50	1.98 µM
[NH2][Pt]([NH2])([Cl])[Cl]	NCI-H1573	cell growth or viability, MTT	48 h	IC50	75.8 µM
CCCCCCCCCCCCCCCCCCOc1ccc(CC(=O)OCC[N+]2(C)CCOCC2)cc1	NCI-H23	cell growth or viability, SRB	10 µM	inhibition	5.91%

Structure (SMILES)	cell line	assay	setting	endpoint	value
Cc1cnc(CNC(=O)c2c(=O)c3ccc(N4CCCN(C)CC4)nc3n3c2sc2ccccc23)cn1	C6661	cell growth or viability, MTS	72 h	IC50	0.5 µM
CCCCCCCCCCCCCCCCCCOc1ccccc1CC(=O)OCC[N+](C)(C)C	NCI-H23	cell growth or viability, SRB	10 µM	inhibition	59.8%
Cc1cc(=O)oc2cc(OCCCCSC#N)ccc12	SW1573	cell growth or viability, SRB		GI50	0.63 µM
CCCCCCCCCCCCCCCCCCOc1cccc(CC(=O)OCCC[N+](C)(C)C)c1	NCI-H23	cell growth or viability, SRB	10 µM	inhibition	24.1%
C(=N\Nc1cc(N/N=C/c2cccc3cccnc23)ncn1)/c1cccc2cccnc12	Bel-7402	cell growth or viability, MTT	48 h	IC50	17.6 µM
NCCC(=O)Nc1ccccc1/N=c1\cc(-c2ccc3c(c2)OCO3)oc2ccccc12	MOLM-13	cell growth or viability, CCK-8	1 µM	inhibition	2.07%
N#CSCCCCOc1ccc2c(-c3ccccc3)cc(=O)oc2c1	SW1573	cell growth or viability, SRB		GI50	25 µM
CCCCCCCCCCCCCCCCCCOc1cccc(CC(=O)OCC[N+]2(C)CCOCC2)c1	NCI-H23	cell growth or viability, SRB	10 µM	inhibition	4.14%
O=C(O[C@@H]1COC(=O)c2cc(O)c(O)c(O)c2-c2c(cc(O)c(O)c2O)C(=O)O[C@H]1[C@@H]1OC(=O)c2cc(O)c(O)c(O)c2-c2c(O)c(O)c(O)c3c2C(=O)O[C@H]1[C@@H]3O)c1cc(O)c(O)c(O)c1	SIM-A9	NO release, inhibitor, Griess	10.7 µM, LPS-stimulated	inhibition	52%
CCCCCCCCCCCCCCCCCCOc1ccc(CC(=O)OCC[N+]2(C)CCCCC2)cc1	NCI-H23	cell growth or viability, SRB	10 µM	inhibition	13.3%
NCC(=O)Nc1ccccc1/N=c1\cc(-c2ccc3c(c2)OCCO3)oc2ccccc12	MOLM-13	cell growth or viability, CCK-8	1 µM	inhibition	-2.55%
CCCCCCCCCCCCCCCCCCOc1ccc(CC(=O)OCC[N+](CC)(CC)CC)cc1	NCI-H23	cell growth or viability, SRB	10 µM	inhibition	39.5%
Nc1nc2ccc(-c3c/c(=N\c4ccccc4NC(=O)C4CCNC4)c4ccccc4o3)cc2o1 (stereo not shown)	MOLM-13	cell growth or viability, CCK-8	1 µM	inhibition	41.4%
CCCCCCCCCCCCCCCCCCOc1ccccc1CC(=O)OCC[N+]1(C)CCCCC1	NCI-H23	cell growth or viability, SRB	10 µM	inhibition	70.2%
COC(=O)[C@H]1[C@@H](O)[C@@]2(O)c3c(OC)cc(O[C@@H]4O[C@@H]([C@H](O)CO)CO[C@H]4OC)cc3O[C@@]2(c2ccc(OC)cc2)[C@@H]1c1ccccc1	C6661	cell growth or viability, MTS	72 h	IC50	0.005 µM
CCCCCCCCCCCCCCCCCCOc1cccc(CC(=O)OCC[N+]2(C)CCCCC2)c1	NCI-H23	cell growth or viability, SRB	10 µM	inhibition	16.1%
NCCC(=O)Nc1ccc(/N=c2\cc(-c3ccc4c(c3)OCO4)oc3ccccc23)cc1	MOLM-13	cell growth or viability, CCK-8	1 µM	inhibition	3.6%
